# Key:
# [1] = tested on: P388; assay: Antitumor activity against P388 Leukemia from CDF1 female mice evaluated as the number of survivors on day 5 at a dose of 0.06 mg/kg/day; format: functional, Mus musculus
# Procedure, shortened: (§1)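 CDF1 female mice (BALB/c × DBA/2) inoculated ip with 10⁶ P388 cells on day 0. Drug given ip in 2% methanol on days 1, 5 and 9. Ten mice per dose group, with a larger control group. Body weight and survival were recorded on days 1 and 5, with toxicity taken as survivors on day 5. Mortality was followed for 30 days to give median survival time.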
# [2] = tested on: B16; assay: Antitumor activity against B16 melanoma from B6 D2 F1 female mice as average weight change of animals between day 1 and day 5 after tumor implementation at a dose of 0.03 mg/kg/day (repeated ip injections, day 1-9); format: functional, Mus musculus; details: route intraperitoneal
# Procedure, shortened: (§2)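 B6D2F1 female mice (C57BL/6 × DBA/2) were implanted ip on day 0 with 0.5 mL of B16 suspension (1 g tumor homogenized in 9 mL 0.9% saline). Ip treatment was given once daily, day 1 to day 9. Body weight was recorded on days 1 and 5 after implantation, and the mean change per group was reported.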
# [3] = tested on: B16; assay: Antitumor activity against B16 melanoma from B6 D2 F1 female mice evaluated as average weight change of animals between day 1 and day 5 after tumor implementation at a dose of 1 mg/kg/day; format: functional, Mus musculus
# Procedure, shortened: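 B16 melanoma in B6D2F1 female mice: 0.5 mL of tumor homogenate (1 g in 9 mL 0.9% saline) was given ip on day 0. Ip dosing was on days 1, 5 and 9. The readout was the average body weight change between day 1 and day 5 after tumor implantation.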
# [4] = tested on: L1210; assay: Antitumor activity against L1210 Lymphoid Leukemia from CDF1 female mice (T/C) as median survival time of treated mice (T) over that of control mice (C) at a dose of 0.50 mg/kg/day; format: functional, Mus musculus
# Procedure, shortened: (§3)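 L1210 leukemia, 10⁵ cells ip on day 0 into CDF1 female mice (BALB/c ♀ × DBA/2 ♂). Drug in 2% methanol given ip on days 1, 5 and 9, 10 mice per group. Survivors and body weight recorded on days 1 and 5, with toxicity as survivors on day 5. Deaths followed for 30 days. T/C = treated/control median survival time, significant at ≥125%.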
# [5] = tested on: B16; assay: Antitumor activity against B16 melanoma from B6 D2 F1 female mice evaluated as the number of survivors on day 5 at a dose of 0.50 mg/kg/day (repeated ip injections, day 1-9); format: functional, Mus musculus; details: route intraperitoneal
# Procedure, shortened: (§4)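 B16 melanoma homogenate (1 g tumor in 9 mL 0.9% saline), 0.5 mL implanted ip on day 0 in B6D2F1 female mice (C57BL/6 ♀ × DBA/2 ♂). Treatment ip once daily from day 1 to day 9. Toxicity scored as survivors on day 5. Median survival recorded and T/C computed as treated/control median survival, ≥125% significant.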
# [6] = tested on: B16; assay: Antitumor activity against B16 melanoma from B6 D2 F1 female mice as average weight change of animals between day 1 and day 5 after tumor implementation at a dose of 0.50 mg/kg/day (repeated ip injections, day 1-9); format: functional, Mus musculus; details: route intraperitoneal; procedure, shortened: as §2
# [7] = tested on: B16; assay: Antitumor activity against B16 melanoma from B6 D2 F1 female mice as Median survival time of treated mice at a dose of 0.03 mg/kg/day (repeated ip injections, day 1-9); format: functional, Mus musculus; details: route intraperitoneal; procedure, shortened: as §4
# [8] = tested on: P388; assay: Average weight change of animals between day 1 and day 5 after tumor implementation at a dose of 0.03 mg/kg/day; format: functional, Mus musculus
# Procedure, shortened: (§5)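 P388 leukemia: CDF1 female mice were inoculated ip with 10⁶ cells on day 0. Treatment in 2% methanol was given ip on days 1, 5 and 9, with 10 mice per group and a larger control group. Body weight was recorded on days 1 and 5 post-implant, and the average change was reported.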
# [9] = tested on: P388; assay: Antitumor activity was evaluated from the median survival time of treated mice (T) over that of control mice (C) at a dose of 1 mg/kg/day; format: functional, Mus musculus
# [10] = tested on: L1210; assay: In vitro cytostatic activity determined on L1210 leukemia cells at 24 hours.; format: functional; details: Mus musculus, L1210, 24 h; read-out: ID50 (the source's name)
# Procedure, shortened: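 Log-phase L1210 cells were seeded at 0.8 × 10⁵ cells/mL in RPMI 1640 with 20% heat-inactivated horse serum, 2 mmol/L L-glutamine, streptomycin and penicillin. Drugs in ethanol (0.5% final) were tested at several concentrations.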
# [11] = tested on: P388; assay: Median survival time of treated mice at a dose of 1 mg/kg/day; format: functional, Mus musculus
# [12] = tested on: P388; assay: Antitumor activity against P388 Leukemia from CDF1 female mice evaluated as the number of survivors on day 5 at a dose of 0.50 mg/kg/day; format: functional, Mus musculus; procedure, shortened: as §1
# [13] = tested on: L1210; assay: Antitumor activity against L1210 Lymphoid Leukemia from CDF1 female mice as Median survival time of treated mice at a dose of 1.0 mg/kg/day; format: functional, Mus musculus; procedure, shortened: as §3
# [14] = tested on: B16; assay: Antitumor activity against B16 melanoma from B6 D2 F1 female mice(T/C) was evaluated from the median survival time of treated mice (T) over that of control mice (C) at a dose of 0.06 mg/kg/day; format: functional, Mus musculus
# Procedure, shortened: (§6)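 B6D2F1 female mice (C57BL/6 ♀ × DBA/2 ♂) implanted ip on day 0 with 0.5 mL of B16 tumor suspension (1 g homogenized in 9 mL 0.9% saline). Dosing ip on days 1, 5 and 9. Day-5 survivors give toxicity. Median survival of treated vs control mice gives T/C%, with ≥125% significant.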
# [15] = tested on: B16; assay: Antitumor activity against B16 melanoma from B6 D2 F1 female mice as Median survival time of treated mice at a dose of 0.50 mg/kg/day (repeated ip injections, day 1-9); format: functional, Mus musculus; details: route intraperitoneal; procedure, shortened: as §4
# [16] = tested on: P388; assay: Average weight change of animals between day 1 and day 5 after tumor implementation at a dose of 0.75 mg/kg/day; format: functional, Mus musculus; procedure, shortened: as §5
# [17] = tested on: L1210; assay: Antitumor activity against L1210 Lymphoid Leukemia from CDF1 female mice as Median survival time of treated mice at a dose of 0.50 mg/kg/day; format: functional, Mus musculus; procedure, shortened: as §3
# [18] = tested on: L1210; assay: Antitumor activity against L1210 Lymphoid Leukemia from CDF1 female mice as average weight change of animals between day 1 and day 5 after tumor implementation at a dose of 1.0 mg/kg/day; format: functional, Mus musculus
# Procedure, shortened: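 CDF1 female mice (BALB/c × DBA/2) received 10⁵ L1210 cells ip on day 0. Drug was dissolved in 2% methanol and given ip on days 1, 5 and 9, to 10 mice per group. Weights were taken on days 1 and 5, and the mean change was reported.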
# [19] = tested on: B16; assay: Antitumor activity against B16 melanoma from B6 D2 F1 female mice evaluated as the number of survivors on day 5 at a dose of 0.25 mg/kg/day (repeated ip injections, day 1-9); format: functional, Mus musculus; details: route intraperitoneal; procedure, shortened: as §4
# [20] = tested on: B16; assay: Antitumor activity against B16 melanoma from B6 D2 F1 female mice(T/C) as median survival time of treated mice (T) over that of control mice (C) at a dose of 0.25 mg/kg/day (repeated ip injections, day 1-9); format: functional, Mus musculus; details: route intraperitoneal; procedure, shortened: as §4
# [21] = tested on: B16; assay: Antitumor activity against B16 melanoma from B6 D2 F1 female mice evaluated as Median survival time of treated mice at a dose of 0.06 mg/kg/day; format: functional, Mus musculus; procedure, shortened: as §6
# [22] = tested on: P388; assay: Average weight change of animals between day 1 and day 5 after tumor implementation at a dose of 0.50 mg/kg/day; format: functional, Mus musculus; procedure, shortened: as §5
# [23] = tested on: L1210; assay: Antitumor activity against L1210 Lymphoid Leukemia from CDF1 female mice (T/C) as median survival time of treated mice (T) over that of control mice (C) at a dose of 0.25 mg/kg/day; format: functional, Mus musculus; procedure, shortened: as §3
smiles,measurement,setting,value
COc1ccc(C[C@H]2C(=O)O[C@H](C)[C@H](NC(=O)[C@@H](CC(C)C)N(C)C(=O)C3CCCN3C(=O)[C@@H](C)O)C(=O)NC(C(C)C)[C@H](O)CC(=O)O[C@@H](C(C)C)C(=O)[C@H](C)C(=O)N[C@@H](CC(C)C)C(=O)N3CCC[C@H]3C(=O)N2C)cc1 (stereo partly drawn) [NORDIDEMNIN],Toxicity,[1],1
same,Body weight change,[2],-0.1 g
same,Body weight change,[3],0 g
same,T/C,[4],117%
same,Toxicity,[5],1
same,Body weight change,[6],-2.3 g
same,"median survival time, days",[7],26.5
same,Body weight change,[8],0 g
same,T/C,[9],180%
same,IC50,[10],3.6 ng/mL
same,"median survival time, days",[11],19.9
same,Toxicity,[12],1
same,"median survival time, days",[13],11.2
same,T/C,[14],116%
same,"median survival time, days",[15],9.9
same,Body weight change,[16],-1.7 g
same,"median survival time, days",[17],10.7
same,Body weight change,[18],-0.5 g
same,Toxicity,[19],1
same,T/C,[20],157%
same,"median survival time, days",[21],22
same,Body weight change,[22],-1.2 g
same,T/C,[23],111%
